From ChEMBL document CHEMBL5705907 (BMC Rheumatol, 2018)
Calls of active or inactive are those of the source. No cut-off for these calls is given here.

Columns and labels:
Rattus norvegicus [1] = assay: Antiarthritic activity in adjuvant-induced arthritis Lewis rat model at 3 to 10 mg/kg, po administered for 10 days and measured on day 17 by microCT-scanning analysis; format: functional, organism-based; conditions: dose 3-10 mg/kg, time 17.0 day
In short: (§1)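 Lewis rats with adjuvant-induced arthritis were given vehicle or drug by oral gavage twice daily for 10 days (Day 7–Day 17 post immunization). On Day 17 they were exsanguinated by cardiac puncture under isoflurane. Left rear paws were μCT-scanned, and bone volume and density were determined in a 360 μm vertical section through the tarsal region. Groups were compared with vehicle by Dunnett's test.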

Rattus norvegicus [2] = assay: Antiarthritic activity in adjuvant-induced arthritis Lewis rat model assessed as reduction in paw swelling at 5 to 10 mg/kg, po administered for 10 days and measured on day 17; format: functional; set-up: scale not given: the % may be the effect or the level left; conditions: dose 5-10 mg/kg, time 17 day
In short: (§2)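 In rats with adjuvant-induced arthritis, vehicle or drug was given by oral gavage BID for 10 days (Day 7–Day 17 after immunization). Paw swelling was measured by water-displacement plethysmography every other day up to Day 17. Treatment groups were compared with vehicle by Dunnett's multiple comparison test.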

[3] = Inhibition of ABL (unknown origin) by TR-FRET assay; set-up: species or system Homo sapiens
[4] = target: AMP-activated protein kinase, AMPK; assay: Inhibition of AMPK (unknown origin) by TR-FRET assay; format: protein-complex assay, Homo sapiens
[5] = target: Cyclin-dependent kinase 11B (Homo sapiens, UniProt P21127); assay: Inhibition of CDK11 (unknown origin) by TR-FRET assay
Rattus norvegicus [6] = assay: Antiarthritic activity in adjuvant-induced arthritis Lewis rat model assessed as reduction in paw swelling administered for 10 days and measured on day 17; format: functional, organism-based; conditions: time 17.0 day; in short: as §2
Rattus norvegicus [7] = assay: Antiarthritic activity in adjuvant-induced arthritis po dosed Lewis rat model assessed as bone destruction by measuring reduction in bone volume administered for 10 days and measured on day 17 by microCT-scanning analysis; format: functional, organism-based; conditions: dose 0.1-10 mg/kg, time 17.0 day; in short: as §1
Rattus norvegicus [8] = assay: Antiarthritic activity in adjuvant-induced arthritis Lewis rat model assessed as bone destruction by measuring reduction in bone volume at 10 mg/kg, po administered for 10 days and measured on day 17 by microCT-scanning analysis; format: functional; set-up: scale not given: the % may be the effect or the level left; conditions: time 17 day
In short: (§3)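 Rats dosed by oral gavage twice daily (BID) with vehicle or drug for 10 days (Day 7–Day 17 post immunization). On Day 17, rats exsanguinated by cardiac puncture under isoflurane; left rear paw scanned by μCT. Bone volume and density determined in a 360 μm vertical section encompassing the tarsal region. Each group compared with vehicle by Dunnett's multiple comparison test.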

Rattus norvegicus [9] = assay: Antiarthritic activity in adjuvant-induced arthritis Lewis rat model assessed as bone destruction by measuring reduction in bone volume at 3 mg/kg, po administered for 10 days and measured on day 17 by microCT-scanning analysis; format: functional; set-up: scale not given: the % may be the effect or the level left; conditions: time 17 day; in short: as §1
Rattus norvegicus [10] = assay: Antiarthritic activity in adjuvant-induced arthritis Lewis rat model assessed as bone destruction by measuring reduction in bone volume at 1 mg/kg, po administered for 10 days and measured on day 17 by microCT-scanning analysis; format: functional; set-up: scale not given: the % may be the effect or the level left; conditions: time 17 day; in short: as §3
Rattus norvegicus [11] = assay: Antiarthritic activity in adjuvant-induced arthritis Lewis rat model assessed as bone destruction by measuring reduction in bone volume at 0.3 mg/kg, po administered for 10 days and measured on day 17 by microCT-scanning analysis; format: functional; set-up: scale not given: the % may be the effect or the level left; conditions: time 17 day; in short: as §3
Rattus norvegicus [12] = assay: Antiarthritic activity in adjuvant-induced arthritis Lewis rat model assessed as bone destruction by measuring reduction in bone volume at 0.1 mg/kg, po administered for 10 days and measured on day 17 by microCT-scanning analysis; format: functional; set-up: scale not given: the % may be the effect or the level left; conditions: time 17 day; in short: as §1
Rattus norvegicus [13] = assay: Antiarthritic activity in adjuvant-induced arthritis Lewis rat model assessed as improvement in synovial hypertrophy at 3 to 10 mg/kg, po administered for 10 days and measured on day 17 by microCT-scanning analysis; format: functional, organism-based; conditions: dose 3-10 mg/kg, time 17.0 day
Rattus norvegicus [14] = assay: Antiarthritic activity in adjuvant-induced arthritis Lewis rat model assessed as improvement in cartilage damage at 3 to 10 mg/kg, po administered for 10 days and measured on day 17 by microCT-scanning analysis; format: functional, organism-based; conditions: dose 3-10 mg/kg, time 17.0 day
Rattus norvegicus [15] = assay: Antiarthritic activity in adjuvant-induced arthritis Lewis rat model assessed as improvement in bone erosion at 3 to 10 mg/kg, po administered for 10 days and measured on day 17 by microCT-scanning analysis; format: functional, organism-based; conditions: dose 3-10 mg/kg, time 17.0 day
Blood = assay: Ex-vivo inhibition of JAK1 in human blood assessed as reduction in IL-6-induced STAT3 phosphorylation at 36 mg/kg, po measured after 12 hrs; format: functional, organism-based
In short: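 Blood was drawn into sodium heparin tubes at 0, 1, 6 and 12 h after an oral dose. It was stimulated with recombinant human IL-6 (400 ng/ml) for 10 min at 37°C and surface-stained for CD14/CD3 on ice. Samples were lysed/fixed, frozen at −70°C, permeabilized, and stained for pSTAT3 for flow cytometry. Percent inhibition used geometric means of induced minus baseline pSTAT relative to pre-dose.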

Rattus norvegicus [16] = assay: Antiarthritic activity in adjuvant-induced arthritis Lewis rat model assessed as improvement in bone erosion at 3 to 10 mg/kg, po administered for 10 days and measured on day 17 by microCT-scanning analysis; conditions: dose 3-10 mg/kg, time 17.0 day
Rattus norvegicus [17] = assay: Antiarthritic activity in adjuvant-induced arthritis Lewis rat model assessed as improvement in cartilage damage at 3 to 10 mg/kg, po administered for 10 days and measured on day 17 by microCT-scanning analysis; conditions: dose 3-10 mg/kg, time 17.0 day
Rattus norvegicus [18] = assay: Antiarthritic activity in adjuvant-induced arthritis Lewis rat model assessed as improvement in synovial hypertrophy at 3 to 10 mg/kg, po administered for 10 days and measured on day 17 by microCT-scanning analysis; conditions: dose 3-10 mg/kg, time 17.0 day

Cyclin-dependent kinase 11B, sequence (P21127 whole entry): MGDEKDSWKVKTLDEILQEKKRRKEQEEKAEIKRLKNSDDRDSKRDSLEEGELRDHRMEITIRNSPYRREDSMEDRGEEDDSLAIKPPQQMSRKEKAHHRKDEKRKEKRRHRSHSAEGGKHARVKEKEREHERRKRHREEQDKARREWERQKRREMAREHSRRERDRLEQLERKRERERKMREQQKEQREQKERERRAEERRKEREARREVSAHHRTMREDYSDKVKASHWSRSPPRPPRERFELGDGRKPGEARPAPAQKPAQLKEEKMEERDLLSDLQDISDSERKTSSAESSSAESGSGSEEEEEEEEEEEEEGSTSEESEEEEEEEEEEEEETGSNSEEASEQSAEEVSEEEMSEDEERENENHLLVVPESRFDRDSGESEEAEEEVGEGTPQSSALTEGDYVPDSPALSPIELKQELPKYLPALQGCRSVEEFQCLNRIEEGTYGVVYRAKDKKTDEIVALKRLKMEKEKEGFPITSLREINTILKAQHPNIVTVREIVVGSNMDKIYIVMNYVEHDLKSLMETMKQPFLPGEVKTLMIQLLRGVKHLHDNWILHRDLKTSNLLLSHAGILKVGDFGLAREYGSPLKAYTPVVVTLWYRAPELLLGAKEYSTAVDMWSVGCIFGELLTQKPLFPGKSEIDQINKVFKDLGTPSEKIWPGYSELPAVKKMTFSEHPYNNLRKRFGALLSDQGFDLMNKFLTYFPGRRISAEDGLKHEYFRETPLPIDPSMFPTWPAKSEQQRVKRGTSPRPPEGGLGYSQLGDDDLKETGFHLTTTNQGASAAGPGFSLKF

| Structure (SMILES) | Activity (Rattus norvegicus [1]) | Activity (Rattus norvegicus [2]) [%] | IC50 [3] [µM] | IC50 [4] [µM] | IC50 [5] [µM] | Activity (Rattus norvegicus [6]) | Activity (Rattus norvegicus [7]) | Activity (Rattus norvegicus [8]) [%] | Activity (Rattus norvegicus [9]) [%] | Activity (Rattus norvegicus [10]) [%] | Activity (Rattus norvegicus [11]) [%] | Activity (Rattus norvegicus [12]) [%] | Activity (Rattus norvegicus [13]) | Activity (Rattus norvegicus [14]) | Activity (Rattus norvegicus [15]) | inhibition (Blood) | Activity (Rattus norvegicus [16]) | Activity (Rattus norvegicus [17]) | Activity (Rattus norvegicus [18]) |
| --- | --- | --- | --- | --- | --- | --- | --- | --- | --- | --- | --- | --- | --- | --- | --- | --- | --- | --- | --- |
| C[C@@H]1CCN(C(=O)CC#N)C[C@@H]1N(C)c1ncnc2[nH]ccc12 [TOFACITINIB] | Active | >60 |  |  |  |  |  |  |  |  |  |  |  |  |  |  |  |  |  |
| CC[C@@H]1CN(C(=O)NCC(F)(F)F)C[C@@H]1c1cnc2cnc3[nH]ccc3n12 [UPADACITINIB] |  | >60 | > 10 | > 4.5 | > 10 | Active | Dose-Dependent Effect | 89 | 96 | 63 | 16 | 26 | Active | Active | Active | Active | Active | Active | Active |
